# Measurements from ChEMBL document CHEMBL1123985, “Oral absorption of cephalosporin antibiotics. 1. Synthesis, biological properties, and oral bioavailability of 7-(arylacetamido)-3-chloro cephalosporins in animals” (J Med Chem, 1988).
# Key:
# [1] = Minimum inhibitory concentration against N9 strain of Shigella sonnei; assay type: functional
# Klebsiella pneumoniae = assay: Minimum inhibitory concentration against X68 strain of Klebsiella pneumoniae; assay type: functional
# Staphylococcus aureus [2] = assay: Minimum inhibitory concentration against S13E strain of Staphylococcus aureus; assay type: functional
# Streptococcus pneumoniae [3] = assay: Minimum inhibitory concentration against park strain of Streptococcus pneumoniae
# [4] = Minimum inhibitory concentration against res 76 strain of Haemophilus influenzae; assay type: functional
# Staphylococcus aureus [5] = assay: Minimum inhibitory concentration against X1.1 strain of Staphylococcus aureus; assay type: functional
# [6] = system: Staphylococcus epidermidis; assay: Minimum inhibitory concentration against Epil strain of Staphylococcus epidermidis; assay type: functional
# Staphylococcus aureus [7] = assay: Minimum inhibitory concentration against V41 strain of Staphylococcus aureus; assay type: functional
# [8] = system: Staphylococcus epidermidis; assay: Minimum inhibitory concentration against 222 strain of Staphylococcus epidermidis; assay type: functional
# Staphylococcus aureus [9] = assay: Minimum inhibitory concentration against 3055 strain of Staphylococcus aureus
# Streptococcus pyogenes [10] = assay: Minimum inhibitory concentration against C203 strain of Streptococcus pyogenes
# Streptococcus pneumoniae [11] = assay: Minimum inhibitory concentration against Park strain of Streptococcus pneumoniae
# [12] = Minimum inhibitory concentration against sens CL strain of Haemophilus influenzae; assay type: functional
# Escherichia coli = assay: Minimum inhibitory concentration against EC14 strain Escherichia coli; assay type: functional
# Streptococcus pyogenes [13] = assay: Minimum inhibitory concentration against Streptococcus pyogenes C203; assay type: functional
# Klebsiella aerogenes = assay: Minimum inhibitory concentration against EB17 strain of Enterobacter aerogenes; assay type: functional
# Salmonella = assay: Minimum inhibitory concentration against X514 strain of Salmonella; assay type: functional
# [14] = Oral bioavailability in mouse; assay type: ADME, organism-based; conditions: in vivo
# How it was run: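 Male Cox mice given water and liquid diet overnight; 20 mg/kg in saline (2 mg/mL) sc or orally; urine from collection cages plus bladder contents over 2 h; activity by agar well assay with Bacillus subtilis ATCC 6633. Bioavailability from percent dose excreted in urine after oral vs parenteral dosing.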
# [15] = Oral bioavailability in Rhesus monkey; assay type: ADME, organism-based, Macaca mulatta; conditions: in vivo
# How it was run: (§1)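 Rhesus monkeys, adult males, six animals per compound, each given drug orally and iv; fasted overnight. Single 30 mg/kg solution doses, by nasogastric tube (in water) or saphenous vein (in isotonic lactated Ringer). Plasma sampled at intervals, frozen at -70 °C, antibacterial activity by microbiological assay. AUC in μg min/mL; oral bioavailability from oral vs iv AUC.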
# Canis familiaris [16] = assay: Area under plasma concentration vs time curve observed in female mongrel dogs after, oral administration of single 15 mg/kg dose; assay type: ADME, organism-based, Canis lupus familiaris; set-up: dose 15 mg/kg, route oral; conditions: dog, in vivo
# How it was run: (§2)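 Six female mongrel dogs (14-23 kg) fasted overnight, bladder catheterized; single 15 mg/kg solution doses by stomach tube (in water, total 500 mL) or cephalic vein (saline or pH 6.0 NaCl/phosphate/acetate buffer). Plasma sampled at intervals; activity by disk-plate agar diffusion against E. coli MB 3804, standards in dog serum or buffer. AUC μg min/mL, mean ± SEM; BA from iv vs po AUC and urinary recovery.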
# [17] = Area under plasma concentration vs time curve observed in Rhesus monkeys after, iv administration of single 30 mg/kg dose; assay type: ADME, organism-based, Macaca mulatta; set-up: dose 30 mg/kg, route intravenous; conditions: rhesus monkey; how it was run: as §1
# [18] = Oral bioavailability in dog (female mongrel); assay type: ADME, organism-based, Canis lupus familiaris; conditions: in vivo; how it was run: as §2
# [19] = Dose in urine (24-h urine excretion) in female mongrel dogs after iv administration of single 15 mg/kg dose; assay type: ADME, organism-based, Canis lupus familiaris; set-up: dose 15 mg/kg, route intravenous; conditions: dog
# How it was run: (§3)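 Female mongrel dogs (n=6), bladder catheter; urine collected at intervals after single 15 mg/kg iv or oral solution dose, frozen; antibiotic activity by disk-plate agar diffusion against E. coli MB 3804 with standards in pH 6.0 buffer; percent of dose recovered in urine.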
# [20] = Area under plasma concentration vs time curve observed in Rhesus monkeys after oral administration of single 30 mg/kg dose; assay type: ADME, organism-based, Macaca mulatta; set-up: dose 30 mg/kg, route oral; conditions: rhesus monkey; how it was run: as §1
# Canis familiaris [21] = assay: Area under plasma concentration vs time curve observed in female mongrel dogs after, iv administration of single 15 mg/kg dose; assay type: ADME, organism-based, Canis lupus familiaris; set-up: dose 15 mg/kg, route intravenous; conditions: dog, in vivo; how it was run: as §2
# [22] = Dose in urine (24-h urine excretion) in female mongrel dogs after oral administration of single 15 mg/kg dose; assay type: ADME, organism-based, Canis lupus familiaris; set-up: dose 15 mg/kg, route oral; conditions: dog; how it was run: as §3
Compound,MIC [1],MIC (Klebsiella pneumoniae),MIC (Staphylococcus aureus [2]),MIC (Streptococcus pneumoniae [3]),MIC [4],MIC (Staphylococcus aureus [5]),MIC [6],MIC (Staphylococcus aureus [7]),MIC [8],MIC (Staphylococcus aureus [9]),MIC (Streptococcus pyogenes [10]),MIC (Streptococcus pneumoniae [11]),MIC [12],MIC (Escherichia coli),MIC (Streptococcus pyogenes [13]),MIC (Klebsiella aerogenes),MIC (Salmonella),bioavailability [14],other results
O=C(Cc1csc2ccc(Cl)cc12)N[C@@H]1C(=O)N2C(C(=O)O)=C(Cl)CS[C@H]12,128 µg/mL,128 µg/mL,2 µg/mL,0.02 µg/mL,0.25 µg/mL,0.03 µg/mL,0.5 µg/mL,2 µg/mL,0.125 µg/mL,0.06 µg/mL,0.03 µg/mL,0.015 µg/mL,1 µg/mL,64 µg/mL,0.015 µg/mL,128 µg/mL,128 µg/mL,,
O=C(Cc1ccsc1)N[C@@H]1C(=O)N2C(C(=O)O)=C(Cl)CS[C@H]12,32 µg/mL,2 µg/mL,16 µg/mL,,1 µg/mL,0.5 µg/mL,4 µg/mL,8 µg/mL,1 µg/mL,,,0.125 µg/mL,1 µg/mL,8 µg/mL,0.125 µg/mL,> 128 µg/mL,1 µg/mL,47%,
O=C(Cc1cccs1)N[C@@H]1C(=O)N2C(C(=O)O)=C(Cl)CS[C@H]12,32 µg/mL,2 µg/mL,16 µg/mL,0.25 µg/mL,1 µg/mL,0.5 µg/mL,2 µg/mL,16 µg/mL,1 µg/mL,0.5 µg/mL,0.125 µg/mL,0.125 µg/mL,1 µg/mL,4 µg/mL,0.125 µg/mL,64 µg/mL,2 µg/mL,44%,bioavailability [15]: 13.1%; AUC (Canis familiaris [16]): 15500 ng·h/mL; AUC [17]: 43200 ng·h/mL; bioavailability [18]: 21%; dose excreted [19]: 75%; AUC [20]: 5670 ng·h/mL; AUC (Canis familiaris [21]): 75300 ng·h/mL; dose excreted [22]: 17%
COC1=C(C(=O)O)N2C(=O)[C@@H](NC(=O)Cc3csc(N)n3)[C@H]2SC1,32 µg/mL,8 µg/mL,> 128 µg/mL,,8 µg/mL,8 µg/mL,128 µg/mL,32 µg/mL,32 µg/mL,,,2 µg/mL,8 µg/mL,8 µg/mL,0.5 µg/mL,32 µg/mL,2 µg/mL,< 5%,
O=C(Cc1ccccc1)N[C@@H]1C(=O)N2C(C(=O)O)=C(Cl)CS[C@H]12,64 µg/mL,4 µg/mL,32 µg/mL,0.25 µg/mL,1 µg/mL,0.5 µg/mL,2 µg/mL,16 µg/mL,1 µg/mL,0.5 µg/mL,0.125 µg/mL,0.125 µg/mL,1 µg/mL,8 µg/mL,0.125 µg/mL,> 128 µg/mL,4 µg/mL,37%,bioavailability [15]: 15.1%; AUC (Canis familiaris [16]): 16200 ng·h/mL; AUC [17]: 58300 ng·h/mL; bioavailability [18]: 17%; dose excreted [19]: 67%; AUC [20]: 8830 ng·h/mL; AUC (Canis familiaris [21]): 97300 ng·h/mL; dose excreted [22]: 15%
COC1=C(C(=O)O)N2C(=O)[C@@H](NC(=O)COc3ccccc3)[C@H]2SC1,> 128 µg/mL,> 128 µg/mL,16 µg/mL,,4 µg/mL,2 µg/mL,8 µg/mL,32 µg/mL,2 µg/mL,,,1 µg/mL,4 µg/mL,> 128 µg/mL,1 µg/mL,> 128 µg/mL,> 128 µg/mL,14%,
O=C(Cc1ccc(O)cc1)N[C@@H]1C(=O)N2C(C(=O)O)=C(Cl)CS[C@H]12,128 µg/mL,8 µg/mL,128 µg/mL,,2 µg/mL,2 µg/mL,8 µg/mL,16 µg/mL,2 µg/mL,,,0.25 µg/mL,2 µg/mL,32 µg/mL,0.125 µg/mL,> 128 µg/mL,8 µg/mL,14%,
O=C(Cc1csc(Cl)n1)N[C@@H]1C(=O)N2C(C(=O)O)=C(Cl)CS[C@H]12,64 µg/mL,,,,,,,,,,,0.5 µg/mL,,,,> 128 µg/mL,8 µg/mL,56%,
